Assay outcomes (PubChem)
TAAR1 antag – antagonists of human TAAR1; hit rate 1.5% among 360,000; AID 624466; CHO RD-HGA16 TAAR1, Fluo-8 calcium fluorescence, antagonist; inhibition, % at 3 µM; Q96RJ0;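 active = inhibition above a per-plate cutoff, the mean inhibition of test compounds on that plate plus 3 SD, cut at about 49% in these data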;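 note: 0% = DMSO plus EC80 beta-PEA response and 100% = DMSO alone without agonist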
Target sequence (Q96RJ0 whole entry, looked up): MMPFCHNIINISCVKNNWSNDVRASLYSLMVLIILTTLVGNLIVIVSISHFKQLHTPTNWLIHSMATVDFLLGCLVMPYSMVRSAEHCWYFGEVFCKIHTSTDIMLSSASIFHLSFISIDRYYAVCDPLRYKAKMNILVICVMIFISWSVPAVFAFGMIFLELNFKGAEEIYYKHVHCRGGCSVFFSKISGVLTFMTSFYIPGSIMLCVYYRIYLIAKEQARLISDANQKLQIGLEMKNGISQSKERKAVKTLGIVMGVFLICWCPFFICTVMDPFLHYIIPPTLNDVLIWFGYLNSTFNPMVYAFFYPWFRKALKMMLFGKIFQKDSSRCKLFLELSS
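Test system: CHO RD-HGA16 cells bearing hTAAR1 | Reagent: β-PEA, EC80 | Compound dosing: 3 µM, single point | Schedule: Dye loading 75 min at 37 °C, then 30 min room temperature | Signal: Calcium fluorescence with Fluo-8 | Evaluation: Percent inhibition of PEA-evoked calcium signal, max/basal emission ratio | Control set: DMSO-only wells and EC80 β-PEA-stimulated wells | Repeats: Singlicate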
CHRM1 PAM – positive allosteric modulators of human M1 muscarinic receptor. CHO-K1 hM1, Fluo-8 calcium fluorescence, ACh EC20; 0% = ACh EC20, 100% = maximal ACh. P11229. hit rate 0.088% among 360,000. activation, % at 3 µM; in the data active = activation above about 19%, passing the limit was not always enough
CHRM1 agonist – agonists of human M1 muscarinic receptor; CHO-K1 hM1, Fluo-8 calcium fluorescence, agonist mode; 0% DMSO, 100% acetylcholine EC100; activation, % at 3 µM; hit rate 0.33% among 360,000;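 active = activation above the run's mean compound activation plus 3 SD, cut at about 16% in these data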;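 note: peak over basal fluorescence ratio within a 140 s kinetic read after compound addition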
M1 antag – antagonists of human M1 muscarinic receptor; P11229; CHO-K1 hM1, Fluo-8 calcium fluorescence, ACh EC80 antagonist; inhibition, % at 3 µM; hit rate 1.3% among 360,000; AID 588852;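 active = percent inhibition above its own plate's cutoff, namely the mean of that plate's compound wells plus 3 SD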;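 note: peak over basal fluorescence ratio during 140 s after agonist addition; 0% = ACh EC80 plus DMSO and 100% = DMSO alone without agonist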
TAAR1 agonist – agonists of human TAAR1 | Q96RJ0 | CHO RD-HGA16 TAAR1, Fluo-8 calcium fluorescence; vehicle wells 0%, saturating PEA agonist 100% | activation, % at 3 µM | hit rate 0.99% among 360,000;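 active = activation above the mean activation of all test compounds in the run plus 3 SD, cut at about 38% in these data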
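Assay system: CHO-derived RD-HGA16 cells with stable Gα16 and human TAAR1; timing: 17-24 h seeding, 75 min 37 °C dye, 30 min RT; read-out: % activation from peak over basal fluorescence ratio, DMSO-to-PEA scaled; measured by: kinetic Fluo-8 calcium fluorescence; benchmarks: low control DMSO, high control PEA (EC100); doses: 3 µM single concentration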
HTR2A ag – mouse HTR2A agonism via beta-arrestin recruitment; CHO-K1 mHTR2A beta-arrestin complementation, luminescence; percent of 30 µM serotonin response; activation, % at 7.6 µM; hit rate 0.66% among 360,000;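 active = activation above a run cutoff, the mean activation of all tested compounds plus 3 SD, cut at about 14% in these data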;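 note: 0% = plate median of compound wells and 100% = 30 µM serotonin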
MOR ag counter – activates human mu opioid receptor in HTR2A counterscreen | shares compounds with HTR2A ag | U2OS OPRM1 beta-arrestin PathHunter, luminescence; DMSO 0%, DAMGO 9.3 µM 100% | activation, % at 9.3 µM | hit rate 5.3% among 2,300 | AID 624380;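 active = mean activation above the mean of DMSO-only wells plus 3 SD, cut at about 0.5% in these data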
HTR2A ag conf – mouse HTR2A agonism confirmed; shares compounds with HTR2A ag; CHO-K1 PathHunter beta-arrestin recruitment, luminescence; DMSO 0%, 30 µM serotonin 100%; activation, % at 7.6 µM; hit rate 19% among 2,300;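 active = mean activation across triplicates above the hit threshold derived in the original primary screen, cut at about 15% in these data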
An asterisk follows results filed as active; · = not tested or not shown. Sampled rows, rich in hits. Any-hit rate of the full collection: about 3.9%.

SMILES	TAAR1 antag	CHRM1 PAM	CHRM1 agonist	M1 antag	TAAR1 agonist	HTR2A ag	MOR ag counter	HTR2A ag conf
O=C(N/N=C/c1c[nH]c2ccccc12)c1ccn(Cc2ccc(Cl)cc2Cl)n1	37	-1	0	-30	5	1	·	·
O=C(NC1CCCC1)C1CCCN1S(=O)(=O)c1cccc2cccnc12 (stereo unspecified)	-1	11	-2	-20	1	22*	0	-1
COc1ccc(/C=C/C(=O)NC(=S)NCC2CCCO2)cc1 (stereo unspecified)	11	-1	-6	6	4	-2	·	·
COc1ccc(F)c(CN2CCC(CO)(Cc3cccc(C(F)(F)F)c3)CC2)c1	-27	-15	-6	16	4	11	·	·
O=C1NC(=S)S/C1=C/c1ccc(Oc2cnccn2)cc1	-26	7	-5	-15	2	8	·	·
C=CCN1CCc2nc(N)sc2CC1	-44	-7	-8	-26	2	50*	-1	151*
CCOC(=O)c1oc2nc(CC(C)C)c3c(c2c1N)CCCC3	-8	4	-6	-5	3	-4	·	·
O=C(c1ccco1)N1CCN(Cc2ccc(F)cc2)CC1	-14	7	-4	-6	7	20*	0	74*
O=C(Nc1ccccc1N1CCCCC1)c1ccc(-c2cccc(Cl)c2)o1	-25	6	-3	-9	1	1	·	·
NS(=O)(=O)c1cccc(NC(=O)c2cc(=O)c3ccccc3o2)c1	-29	6	-4	0	2	5	·	·
Cc1ccc(N2C(=O)c3ccc(C(=O)N4CCN(c5ccc(C)c(C)c5)CC4)cc3C2=O)cc1	-31	9	-2	-5	7	-4	·	·
Cc1ccc(S(=O)(=O)N2CCN(C(=O)C(C)Cn3nc(C)c(C)c3C)CC2)cc1 (stereo unspecified)	-16	9	-4	-11	0	2	·	·
COc1ccccc1C(=O)NCCC(=O)N1CCN(c2ccc(C(F)(F)F)cn2)CC1	-9	-6	-3	11	2	-3	·	·
CCOC(=O)[C@H]1[C@H]2COc3ccccc3[C@@H]2N2C(=O)c3cc(F)c(F)cc3NC(=O)[C@@]12C	-5	-12	-8	20	5	15*	0	2
Cc1cccc(N2CCN(CC(O)COc3ccc4ccccc4c3)CC2)c1 (stereo unspecified)	-22	0	1	-2	2	15*	0	53*
CS(=O)(=O)c1ccc(NS(=O)(=O)c2ccc(Cl)c(C(=O)NCc3ccco3)c2)cc1	-14	17	-1	-21	9	19*	0	-1
Cc1ccc2nc(-c3cccc(SC4CCCCC4)c3)c(NC3CCCCC3)n2c1	-4	6	-2	-5	5	5	·	·
C[C@H](O)[C@@H]1C(=O)N2CCc3c([nH]c4cccc(-c5ccccc5)c34)[C@@H]2C[C@@H]1N(C)C(=O)c1ccccc1	-13	·	·	·	1	·	·	·
C[C@H](CO)N1C[C@H](C)[C@@H](CN(C)Cc2cccc3c2OCCCO3)OCc2cnnn2CCCC1=O	8	8	-6	-12	-1	19*	0	-2
CC(C)(C)N(Cc1ccc2c(c1)OCO2)C(=O)/C=C\S(=O)c1ccccc1 (stereo unspecified)	-23	5	0	-13	2	19*	-1	2
O=c1c2ccccc2nc(-c2ccc([N+](=O)[O-])cc2)n1O	-3	13	-11	-8	0	16*	0	-2
OCC[C@H]1C[C@H](O)[C@@H](O)[C@@]2(Cc3ccccc3CO2)O1	-1	18	2	-16	10	17*	0	1
O=C(Nc1cccc(C(=O)O)c1)/C(=C\c1ccccc1)NC(=O)c1ccccc1	-1	1	-6	1	8	18*	-1	-3
COc1ccc(CN2CCN(C(=O)CCC(=O)Nc3nnc(CC(C)C)s3)CC2)cc1F	-10	-17	-2	25	2	1	·	·
COC(=O)c1ccc(N2CCOCC2)c(NC(=O)Nc2cccc(OC)c2)c1	6	5	-4	-6	2	-7	·	·
SMILES	TAAR1 antag	CHRM1 PAM	CHRM1 agonist	M1 antag	TAAR1 agonist	HTR2A ag	MOR ag counter	HTR2A ag conf
CN1C(=O)Cc2cc(S(=O)(=O)N3CCN(c4cccc(Cl)c4)CC3)ccc21	-33	1	-3	-4	0	3	·	·
Cc1ccn2cc(CCNS(=O)(=O)c3ccc4c(c3)CCCC4)nc2c1	-2	1	-13	-8	-1	25*	-1	-5
Cn1nc(C(=O)OCC(=O)Nc2sccc2C(N)=O)c2ccccc2c1=O	41	-12	2	16	10	-1	·	·
COc1ccccc1N1C(=O)c2ccc(C(=O)Nc3ccccc3O)cc2C1=O	7	-6	-2	11	8	-5	·	·
O=C(NCc1ccc(F)cc1)C(=O)NCC1OCCN1C(=O)c1ccc(Cl)cc1 (stereo unspecified)	-19	0	-6	6	-1	24*	-1	-4
C[C@H](CO)N1C[C@H](C)[C@H](CN(C)Cc2cccc(O)c2)OCc2ccccc2-c2c(n(C)c3ccccc23)C1=O	-14	3	-3	-5	1	23*	0	32*
c1ccc(Cc2noc(CN3CCCC(CN4CCOCC4)C3)n2)cc1 (stereo unspecified)	-15	-16	-8	11	1	15*	0	0
O=C(Nc1ccccc1)Nc1nnc(-c2cccs2)s1	10	6	-1	6	25	21*	0	-2
Cc1cccc(CCNC(=O)CCc2nc(-c3ccccc3F)no2)c1	-8	-2	-3	2	17	1	·	·
CC(C)=CCN1CCN(Cc2cccn2-c2ccccn2)CC1CCO (stereo unspecified)	-28	13	-8	-10	1	7	·	·
O=C(Nc1ccc(N2CCOCC2)c(Cl)c1)c1ccc(-n2cnnc2)cc1	1	-4	-1	8	2	3	·	·
CCN(CC(=O)NC1CC1)S(=O)(=O)c1ccc(C)cc1	-7	13	-1	-12	1	15*	-1	-5
CCN1C(=O)[C@H]2[C@@H](c3ccc(C)cc3)N[C@]3(CCCN(Cc4cccn4C)C3=O)[C@H]2C1=O	13	10	-6	-21	1	21*	-1	-2
